Experimental data taken from ChEMBL document CHEMBL4196017, “Design, synthesis and identification of silicon-containing HCV NS5A inhibitors with pan-genotype activity” (Eur J Med Chem, 2018).

Columns and labels:
[1] = Metabolic stability in mouse liver microsomes assessed as parent compound remaining at 0.2 uM preincubated for 5 mins followed by NADPH addition measured up to 60 mins by UPLC-MS/MS analysis; assay type: ADME, microsome; conditions: read-out: Stability
Procedure, shortened: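 Pooled mouse, rat or human liver microsomes 0.2 mg/mL with 1 mM NADPH, 5 mM MgCl2, 100 mM potassium phosphate pH 7.4 and 0.2 µM compound; 5-min preincubation at 37 °C, NADPH start, sampled at 5, 15, 30, 60 min; ice-cold acetonitrile stop; UPLC-MS/MS; percent parent remaining at 60 min.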

[2] = Tmax in mouse at 10 mg/kg, ig administered as single dose by UPLC-MS/MS analysis; assay type: ADME, organism-based; conditions: in vivo, po
Procedure, shortened: (§1)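 Adult male mice (12 h light-dark, 22 °C, 55% humidity) fasted 12 h with free water, then given a single 10 mg/kg intragastric dose; plasma concentrations by UPLC-MS/MS; PK parameters calculated by software.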

[3] = Half life in mouse at 10 mg/kg, ig administered as single dose by UPLC-MS/MS analysis; assay type: ADME, organism-based; conditions: in vivo, po; procedure, shortened: as §1
[4] = AUC (0 to t) in mouse at 10 mg/kg, ig administered as single dose by UPLC-MS/MS analysis; assay type: ADME, organism-based; conditions: in vivo, po; procedure, shortened: as §1
[5] = Half life in beagle dog at 2 mg/kg, po administered as single dose by UPLC-MS/MS analysis; assay type: ADME, organism-based, Canis lupus familiaris; conditions: in vivo
[6] = AUC (0 to t) in beagle dog at 2 mg/kg, po administered as single dose by UPLC-MS/MS analysis; assay type: ADME, organism-based, Canis lupus familiaris; conditions: in vivo
[7] = Protein binding in rat plasma at 10 uM after 6 hrs by UPLC-MS/MS based equilibrium dialysis method; assay type: ADME, cell-free; conditions: read-out: PPB (converted)
Procedure, shortened: (§2)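 Equilibrium dialysis: plasma (pH 7.4) preincubated 15 min at 37 °C, spiked with compound at 1 or 10 µM (0.5% DMSO final); dialysed against 100 mM phosphate buffer pH 7.4, 6 h at 37 °C, 100 rpm; donor and receiver samples analysed by UPLC-MS/MS.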

[8] = Protein binding in mouse plasma at 1 uM after 6 hrs by UPLC-MS/MS based equilibrium dialysis method; assay type: ADME, cell-free; conditions: read-out: PPB (converted); procedure, shortened: as §2
[9] = Protein binding in dog plasma at 10 uM after 6 hrs by UPLC-MS/MS based equilibrium dialysis method; assay type: ADME, cell-free, Canis lupus familiaris; conditions: read-out: PPB (converted); procedure, shortened: as §2
[10] = Protein binding in human plasma at 1 uM after 6 hrs by UPLC-MS/MS based equilibrium dialysis method; assay type: ADME, cell-free; conditions: read-out: PPB (converted); procedure, shortened: as §2
[11] = Efflux ratio of apparent permeability in human Caco2 cells after 90 mins by UPLC-MS/MS analysis; assay type: ADME, cell-based; conditions: Caco-2
Procedure, shortened: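 Caco-2 cells on Transwell inserts grown 21-23 days to TEER ≥200 Ω cm²; rinsed with warm HBSS, preincubated 30 min at 37 °C in 2% BSA with or without inhibitor; compound in 2% BSA added apical or basolateral, 90 min at 37 °C; receiver sampled, UPLC-MS/MS; duplicate; Papp calculated.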

[12] = Cytotoxicity against HUVEC assessed as growth inhibition at 50 uM relative to control; assay type: cell-based; conditions: human, read-out: GI
Procedure, shortened: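 HUVEC from healthy donors exposed to compound at 50 µM; percent inhibition reported as mean of n = 3.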

[13] = Ratio of drug uptake in Sprague-Dawley rat liver to plasma at 10 mg/kg, ig administered as single dose measured after 2 hrs by UPLC-MS/MS analysis; assay type: ADME, organism-based; conditions: po
[14] = Ratio of drug uptake in Sprague-Dawley rat liver to plasma at 10 mg/kg, ig administered as single dose measured after 24 hrs by UPLC-MS/MS analysis; assay type: ADME, organism-based; conditions: po
[15] = target: Cytochrome P450 3A4 (Homo sapiens, UniProt P08684); test: Inhibition of CYP3A4 in human liver microsomes at 1 to 10 uM using midazolam as substrate preincubated for 5 mins followed by NADPH addition measured after 30 mins by UPLC-MS/MS analysis relative to control; assay type: ADME; conditions: 0.5 h
Chain of Cytochrome P450 3A4 (P08684 whole entry): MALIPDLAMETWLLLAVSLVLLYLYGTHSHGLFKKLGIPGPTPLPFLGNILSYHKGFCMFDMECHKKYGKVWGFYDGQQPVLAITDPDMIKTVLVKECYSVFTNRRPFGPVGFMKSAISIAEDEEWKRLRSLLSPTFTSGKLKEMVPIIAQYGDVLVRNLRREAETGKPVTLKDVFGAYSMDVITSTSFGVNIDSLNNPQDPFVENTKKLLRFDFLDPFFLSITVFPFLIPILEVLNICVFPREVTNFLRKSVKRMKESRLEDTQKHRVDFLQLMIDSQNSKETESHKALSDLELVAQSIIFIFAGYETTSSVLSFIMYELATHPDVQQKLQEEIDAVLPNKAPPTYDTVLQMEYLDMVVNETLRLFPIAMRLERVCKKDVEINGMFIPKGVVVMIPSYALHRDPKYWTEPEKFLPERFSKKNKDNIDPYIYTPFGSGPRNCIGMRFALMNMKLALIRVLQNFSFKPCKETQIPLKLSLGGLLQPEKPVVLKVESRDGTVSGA

[16] = target: T1, Cytochrome P450 2B6 (Homo sapiens, UniProt P20813); test: Inhibition of CYP2B6 in human liver microsomes at 1 to 10 uM using bupropion hydrochloride as substrate preincubated for 5 mins followed by NADPH addition measured after 30 mins by UPLC-MS/MS analysis relative to control; assay type: ADME; conditions: 0.5 h
T1 sequence (P20813 whole entry): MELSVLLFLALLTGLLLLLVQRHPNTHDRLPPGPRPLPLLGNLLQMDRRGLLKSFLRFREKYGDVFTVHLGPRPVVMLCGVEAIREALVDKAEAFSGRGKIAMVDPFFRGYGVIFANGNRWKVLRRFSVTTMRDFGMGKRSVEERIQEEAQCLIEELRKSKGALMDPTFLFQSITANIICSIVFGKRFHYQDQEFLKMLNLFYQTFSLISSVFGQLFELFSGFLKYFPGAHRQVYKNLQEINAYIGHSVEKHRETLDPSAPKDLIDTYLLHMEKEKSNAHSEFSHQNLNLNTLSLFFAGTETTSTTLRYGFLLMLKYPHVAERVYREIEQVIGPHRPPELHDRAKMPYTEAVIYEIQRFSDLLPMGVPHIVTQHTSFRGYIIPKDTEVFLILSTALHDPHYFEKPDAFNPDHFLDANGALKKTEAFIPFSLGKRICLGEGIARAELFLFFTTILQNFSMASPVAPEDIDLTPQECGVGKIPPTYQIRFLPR

[17] = target: T2, Cytochrome P450 2A6 (Homo sapiens, UniProt P11509); test: Inhibition of CYP2A6 in human liver microsomes at 1 to 10 uM using coumarin as substrate preincubated for 5 mins followed by NADPH addition measured after 30 mins by UPLC-MS/MS analysis relative to control; assay type: ADME; conditions: 0.5 h
T2 sequence (P11509 whole entry): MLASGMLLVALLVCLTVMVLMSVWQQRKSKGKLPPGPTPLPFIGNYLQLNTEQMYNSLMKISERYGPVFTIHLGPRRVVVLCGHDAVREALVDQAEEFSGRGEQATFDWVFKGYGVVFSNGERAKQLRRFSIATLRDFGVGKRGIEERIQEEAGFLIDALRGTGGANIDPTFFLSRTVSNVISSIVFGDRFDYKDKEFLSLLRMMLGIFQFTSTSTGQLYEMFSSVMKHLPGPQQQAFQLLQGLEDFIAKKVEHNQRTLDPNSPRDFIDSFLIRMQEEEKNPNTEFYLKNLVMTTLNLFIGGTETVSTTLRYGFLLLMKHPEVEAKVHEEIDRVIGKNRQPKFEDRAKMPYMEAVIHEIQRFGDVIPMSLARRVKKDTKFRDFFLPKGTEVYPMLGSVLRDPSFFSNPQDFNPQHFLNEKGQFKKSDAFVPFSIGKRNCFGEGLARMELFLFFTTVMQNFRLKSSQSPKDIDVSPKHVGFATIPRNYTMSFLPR

[18] = target: hERG (KCNH2) (Homo sapiens, UniProt Q12809); test: Inhibition of human ERG assessed as reduction in peak tail current at 10 uM at holding potential of -80 mV by patch clamp method relative to control
Chain of hERG (KCNH2) (Q12809 whole entry): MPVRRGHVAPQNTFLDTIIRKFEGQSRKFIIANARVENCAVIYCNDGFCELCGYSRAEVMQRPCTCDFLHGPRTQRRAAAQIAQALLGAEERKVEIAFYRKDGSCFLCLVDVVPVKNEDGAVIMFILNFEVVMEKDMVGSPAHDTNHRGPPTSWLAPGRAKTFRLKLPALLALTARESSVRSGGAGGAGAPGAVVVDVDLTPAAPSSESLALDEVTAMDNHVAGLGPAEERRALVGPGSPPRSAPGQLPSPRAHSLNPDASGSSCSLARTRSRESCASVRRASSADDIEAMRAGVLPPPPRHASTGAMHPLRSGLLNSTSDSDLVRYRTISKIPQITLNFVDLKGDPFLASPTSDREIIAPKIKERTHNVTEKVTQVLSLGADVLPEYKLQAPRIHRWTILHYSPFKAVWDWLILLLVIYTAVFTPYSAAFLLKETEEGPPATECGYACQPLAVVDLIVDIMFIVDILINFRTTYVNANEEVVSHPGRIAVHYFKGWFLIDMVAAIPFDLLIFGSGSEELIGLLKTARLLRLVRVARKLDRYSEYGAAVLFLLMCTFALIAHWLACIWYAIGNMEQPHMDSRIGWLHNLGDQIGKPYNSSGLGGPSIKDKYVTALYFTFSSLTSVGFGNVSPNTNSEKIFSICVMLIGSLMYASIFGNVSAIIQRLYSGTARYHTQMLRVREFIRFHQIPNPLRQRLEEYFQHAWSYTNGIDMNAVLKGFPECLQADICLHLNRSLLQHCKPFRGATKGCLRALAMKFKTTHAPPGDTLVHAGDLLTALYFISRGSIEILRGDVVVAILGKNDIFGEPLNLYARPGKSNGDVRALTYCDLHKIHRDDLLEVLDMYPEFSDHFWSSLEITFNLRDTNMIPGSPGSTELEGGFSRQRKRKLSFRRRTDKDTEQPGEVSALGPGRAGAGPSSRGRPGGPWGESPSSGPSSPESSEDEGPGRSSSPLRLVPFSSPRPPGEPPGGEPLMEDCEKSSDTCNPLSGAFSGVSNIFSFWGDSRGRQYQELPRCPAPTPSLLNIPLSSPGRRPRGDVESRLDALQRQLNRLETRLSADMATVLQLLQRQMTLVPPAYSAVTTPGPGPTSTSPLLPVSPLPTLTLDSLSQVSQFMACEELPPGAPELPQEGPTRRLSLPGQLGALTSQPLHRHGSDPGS
Procedure, shortened: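 Whole-cell patch clamp, room temperature; hold -80 mV, 2 s +50 mV depolarization then 3 s -50 mV repolarization every 30 s; peak tail current referenced to initial 50 ms step to -50 mV; 3 min vehicle stabilization, then test solution until stable (<5% over ~5 sweeps) or 6 min max; mean ± SD, n = 3.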

Compound | remaining at 1 h, 0.2 µM [1] | Tmax [2] | half-life [3] | AUC(0-t) [4] | half-life [5] | AUC(0-t) [6] | fraction unbound at 6 h, 10 µM [7] | fraction unbound at 6 h, 1 µM [8] | fraction unbound at 6 h, 10 µM [9] | fraction unbound at 6 h, 1 µM [10] | efflux ratio at 1.5 h [11] | inhibition at 50 µM [12] | Kp at 2 h [13] | Kp at 24 h [14] | inhibition (INH) [15] | inhibition (INH) [16] | inhibition (INH) [17] | inhibition at 10 µM [18]
CC[Si](CC)(CC)c1ccc(N2[C@H](c3ccc(NC(=O)[C@@H]4CCCN4C(=O)[C@@H](NC(=O)OC)C(C)C)cc3)CC[C@H]2c2ccc(NC(=O)[C@@H]3CCCN3C(=O)[C@@H](NC(=O)OC)C(C)C)cc2)cc1 | 92.7% | 3 h | 22.5 h | 3040 ng·h/mL | 12.7 h | 605 ng·h/mL | 0.00017 | 8e-05 | 6e-05 | 8e-05 | 0.8 | 16.6% | 28.1 | 31.9 | Not Active | Not Active | Not Active | 8.7%
COC(=O)N[C@H](C(=O)N1CCC[C@H]1C(=O)Nc1ccc([C@@H]2CC[C@@H](c3ccc(NC(=O)[C@@H]4CCCN4C(=O)[C@@H](NC(=O)OC)C(C)C)cc3)N2c2ccc(C(C)(C)C)cc2)cc1)C(C)C [OMBITASVIR] | 88.7% | 3 h | 7.7 h | 6480 ng·h/mL | 11.1 h | 188 ng·h/mL | 1e-05 | 4e-05 | 1e-05 | 3e-05 | 6.7 | 11.8% | 24.6 | 22.3 | Not Active | Not Active | Not Active | 1.8%
